{"data": "Measurements collected from several papers", "ACHE": "Acetylcholinesterase (ACHE, Homo sapiens, UniProt P22303)", "Sialidase-2": "Sialidase-2 (Homo sapiens, UniProt Q9Y3R4)", "FABP4": "Fatty acid-binding protein, adipocyte (FABP4, Homo sapiens, UniProt P15090)", "DPP4": "Dipeptidyl peptidase 4 (DPP4, Homo sapiens, UniProt P27487)", "note": "Lines come from different studies, so protocols differ."}
{"Structure (SMILES)": "Cc1cccc(C=Nc2ccc(SCc3cc(=O)c(O)co3)cc2)c1", "target": "ACHE", "assay": "enzyme activity, inhibitor, Ellman", "IC50 [µM]": 5.66}
{"Structure (SMILES)": "CC(=O)N(C)[C@H]1[C@H]([C@H](O)[C@H](O)CO)OC(C(=O)O)=C[C@@H]1O", "target": "Sialidase-2", "assay": "enzyme activity, inhibitor", "IC50 [µM]": "> 500"}
{"Structure (SMILES)": "O=C(O)C(F)(F)C(F)(F)C(F)(F)C(F)(F)C(F)(F)F", "target": "FABP4", "assay": "ligand displacement, fluorescence", "setting": "pH 7.5", "IC50 [µM]": 209}
{"Structure (SMILES)": "CN(C(=O)CC(C)(C)C)[C@H]1[C@H]([C@H](O)[C@H](O)CO)OC(C(=O)O)=C[C@@H]1O", "target": "Sialidase-2", "assay": "enzyme activity, inhibitor", "IC50 [µM]": 50}
{"Structure (SMILES)": "O=C(O)C(F)(F)C(F)(F)C(F)(F)F", "target": "FABP4", "assay": "ligand displacement, fluorescence", "setting": "pH 7.5", "IC50 [µM]": 2840}
{"Structure (SMILES)": "CC(C)CCC(=O)N[C@H]1[C@H]([C@H](O)[C@H](O)CO)OC(C(=O)O)=C[C@@H]1O", "target": "Sialidase-2", "assay": "enzyme activity, inhibitor", "IC50 [µM]": 10}
{"Structure (SMILES)": "COC(=O)[C@@H](NC(=O)COc1c(NC(C)=O)cc(-c2nc3ccccc3s2)cc1OC)C(C)C", "target": "ACHE", "assay": "enzyme activity, inhibitor, Ellman", "IC50 [µM]": "> 264"}
{"Structure (SMILES)": "O=C(O)C1=C[C@H](O)[C@@H](NCc2ccc(-c3ccccc3)cc2)[C@H]([C@H](O)[C@H](O)CO)O1", "target": "Sialidase-2", "assay": "enzyme activity, inhibitor", "IC50 [µM]": 230}
{"Structure (SMILES)": "COC(=O)CNC(=O)COc1c(NC(C)=O)cc(-c2nc3ccccc3s2)cc1OC", "target": "ACHE", "assay": "enzyme activity, inhibitor, Ellman", "IC50 [µM]": "> 289"}
{"Structure (SMILES)": "O=c1cc(CSc2ccc(N=Cc3ccccc3Cl)cc2)occ1O", "target": "ACHE", "assay": "enzyme activity, inhibitor, Ellman", "IC50 [µM]": 2.33}
{"Structure (SMILES)": "CCOC(=O)c1ccc(OC(=O)CCCCCN=C(N)N)cc1", "target": "Kallikrein-13 (Homo sapiens, UniProt Q9UKR3)", "assay": "enzyme activity, inhibitor", "IC50 [µM]": 12.2}
{"Structure (SMILES)": "NC(=O)CC[C@H](NC(=O)[C@@H]1CCCN1C(=O)[C@H](CCC(N)=O)NC(=O)[C@@H]1CCCN1C(=O)[C@@H](N)Cc1ccc(O)cc1)C(=O)O", "target": "DPP4", "assay": "enzyme activity, inhibitor, absorbance", "setting": "pH 8", "IC50 [µM]": 23.9}
{"Structure (SMILES)": "O=c1cc(CSc2ccc(N=Cc3ccc(F)cc3)cc2)occ1O", "target": "ACHE", "assay": "enzyme activity, inhibitor, Ellman", "IC50 [µM]": 1.44}
{"Structure (SMILES)": "O=C(O)C(F)(F)C(F)(F)C(F)(F)C(F)(F)C(F)(F)C(F)(F)C(F)(F)C(F)(F)C(F)(F)C(F)(F)C(F)(F)F", "target": "Sterol carrier protein 2 (Homo sapiens, UniProt P22307)", "assay": "ligand displacement, fluorescence", "IC50 [µM]": 2.37}
{"Structure (SMILES)": "CC(=O)c1c(C)c2cnc(Nc3ccc(C4CCN(CCS(C)(=O)=O)CC4)cn3)nc2n(C2CCCC2)c1=O", "target": "Cytochrome P450 2C9 (CYP2C9, Homo sapiens, UniProt P11712)", "assay": "enzyme activity, inhibitor", "test system": "human, liver microsomes", "IC50 [µM]": "> 10"}
{"Structure (SMILES)": "C1CO1.C=O.CC(C)(C)CC(C)(C)c1ccc(O)cc1", "target": "Mitogen-activated protein kinase 3 (MAPK3, Homo sapiens, UniProt P27361)", "assay": "enzyme activity, inhibitor, ADP detection", "IC50 [µM]": 91.9}
{"Structure (SMILES)": "O=c1cc(CSc2ccc(N=Cc3ccccc3C(F)(F)F)cc2)occ1O", "target": "ACHE", "assay": "enzyme activity, inhibitor, Ellman", "IC50 [µM]": 8.05}
{"Structure (SMILES)": "CC(C)(C)CC(=O)N[C@H]1[C@H]([C@H](O)[C@H](O)CO)OC(C(=O)O)=C[C@@H]1O", "target": "Sialidase-2", "assay": "enzyme activity, inhibitor", "IC50 [µM]": 80}
{"Structure (SMILES)": "O=C(O)C(F)(F)C(F)(F)C(F)(F)C(F)(F)C(F)(F)C(F)(F)C(F)(F)C(F)(F)C(F)(F)F", "target": "FABP4", "assay": "ligand displacement, fluorescence", "setting": "pH 7.5", "IC50 [µM]": 3.54}
{"Structure (SMILES)": "CCc1ccc(C=Nc2ccc(SCc3cc(=O)c(O)co3)cc2)cc1", "target": "ACHE", "assay": "enzyme activity, inhibitor, Ellman", "IC50 [µM]": 8.46}
{"Structure (SMILES)": "CCN[C@H]1[C@H]([C@H](O)[C@H](O)CO)OC(C(=O)O)=C[C@@H]1O", "target": "Sialidase-2", "assay": "enzyme activity, inhibitor", "IC50 [µM]": "> 500"}
{"Structure (SMILES)": "Cn1cc2cc(C(F)(F)c3nnc4ccc(-c5cnn(C6CC6)c5)nn34)c(F)cc2n1", "target": "Proto-oncogene tyrosine-protein kinase Src (SRC, Homo sapiens, UniProt P12931)", "assay": "enzyme activity, inhibitor, ADP detection", "IC50 [µM]": "> 1"}
{"Structure (SMILES)": "COc1cc(-c2nc3ccccc3s2)cc(NC(C)=O)c1OCC(=O)NCC(=O)O", "target": "ACHE", "assay": "enzyme activity, inhibitor, Ellman", "IC50 [µM]": "> 298"}
{"Structure (SMILES)": "CC(C)(C)NC(=O)N[C@H]1[C@H]([C@H](O)[C@H](O)CO)OC(C(=O)O)=C[C@@H]1O", "target": "Sialidase-2", "assay": "enzyme activity, inhibitor", "IC50 [µM]": "> 500"}
{"Structure (SMILES)": "COc1cccc(C=Nc2ccc(SCc3cc(=O)c(O)co3)cc2)c1", "target": "ACHE", "assay": "enzyme activity, inhibitor, Ellman", "IC50 [µM]": 19.9}
{"Structure (SMILES)": "C=CCc1ccc(O)c(-c2cc(CC=C)ccc2O)c1", "target": "DPP4", "assay": "enzyme activity, inhibitor, fluorescence", "IC50 [µM]": "> 100"}
{"Structure (SMILES)": "O=c1cc(CSc2ccc(N=Cc3ccccc3[N+](=O)[O-])cc2)occ1O", "target": "ACHE", "assay": "enzyme activity, inhibitor, Ellman", "IC50 [µM]": 5.13}
{"Structure (SMILES)": "O=C(O)C(F)(F)C(F)(F)C(F)(F)C(F)(F)C(F)(F)C(F)(F)C(F)(F)F", "target": "FABP4", "assay": "ligand displacement, fluorescence", "setting": "pH 7.5", "IC50 [µM]": 4.67}
{"Structure (SMILES)": "O=c1cc(CSc2ccc(N=Cc3ccccc3)cc2)occ1O", "target": "ACHE", "assay": "enzyme activity, inhibitor, Ellman", "IC50 [µM]": 8.26}
{"Structure (SMILES)": "CCCCCCN[C@H]1[C@H]([C@H](O)[C@H](O)CO)OC(C(=O)O)=C[C@@H]1O", "target": "Sialidase-2", "assay": "enzyme activity, inhibitor", "IC50 [µM]": 16}
